# In article PMC7381488 (EBioMedicine, 2020):
# Entries after “also recorded” stand apart in the source; their conditions may differ. Where two headings read alike, the source gives them in different places.
# Assays:
# [1] = Drug concentrations in rectal tissues of macaques 24h after oral dosing; format: in vivo; details: for rectal tissue concentration, macaques compared with humans: p=0•43 (EVG), p=0•073 (FTC), p=1 (TFV)
# Method in brief: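 Macaques received one oral gavage solution (20 mg/kg FTC, 1•5 mg/kg TAF, 30 mg/kg EVG, 30 mg/kg COBI) in 65% PEG 400/20% TPGS/15% phosphate buffer pH 8. Mucosal biopsies were taken about 5-6 cm above the anal aperture 24 h post-dose: FTC/EVG in 12 animals, TFV-DP/FTC-TP in 4. Analysis was by HPLC-MS/MS or LC-MS-MS. Median biopsy weight was 0•037 g. Comparison with humans used the Wilcoxon rank sum test.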
# [2] = macaques, cited from earlier work
# [3] = format: in vivo, rhesus macaques; details: 30 mg/kg EVG + 30 mg/kg COBI vs 50 mg/kg EVG alone, macaques
# [4] = format: in vivo, humans; details: for peak intracellular concentration in PBMCs: humans n=7, single Genvoya tablet (200 mg FTC/10 mg TAF/150 mg EVG/150 mg COBI), at 4h, median [range]; for time of peak in PBMCs: humans, single Genvoya tablet
# Method in brief: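 Seven HIV-negative men took a single oral tablet (200 mg FTC/10 mg TAF/150 mg EVG/150 mg COBI), with PBMCs collected at each time point. Cells were lysed in cold 80% methanol and stored at -80C. TFV-DP and FTC-TP were quantified by LC-MS-MS, with LLOQ 100 fmol/sample for TFV-DP and 500 fmol/sample for FTC-TP.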
# [5] = Intracellular TFV-DP and FTC-TP in PBMCs of macaques after a single oral dose; format: in vivo; details: for peak intracellular concentration in PBMCs: macaques n=4, 20 mg/kg FTC, 1•5 mg/kg TAF, 30 mg/kg EVG/COBI oral, at 24h, median [range]; for time of peak in PBMCs: macaques, single oral dose
# Method in brief: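 Four macaques were gavaged once with FTC 20 mg/kg, TAF 1•5 mg/kg, EVG 30 mg/kg and COBI 30 mg/kg in PEG 400/TPGS/phosphate buffer vehicle. PBMCs were sampled over time and lysed in cold 80% methanol, then stored at -80C. TFV-DP and FTC-TP were measured by LC-MS-MS, with LLOQs of 100 and 500 fmol/sample respectively.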
# [6] = format: in vivo, macaques
# Method in brief: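 PEP arms were dosed by oral gavage at +2h (n=5), +6h (n=6), +24h (n=6) or +24h/+48h (n=6) after rectal SHIV162P3 exposure. Dosing and challenge recurred every two weeks for up to 8 exposures. PBMC TFV-DP and FTC-TP were measured at each subsequent challenge, 2 weeks after dosing, and reported as medians. Values below LLOQ were set to 10 fmol/10^6 cells.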
# [7] = Drug concentrations in rectal tissues of humans 24h after a single tablet; format: in vivo
# Method in brief: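 Seven HIV-negative men aged 18-49 each took one observed oral tablet (200 mg FTC/10 mg TAF/150 mg EVG/150 mg COBI). Rectal biopsies were taken 24 h later. TFV, FTC and EVG were measured by HPLC-MS/MS against a 0•5-2000 ng/mL human-plasma standard curve (LLOQ 10 ng/mL). Intracellular TFV-DP and FTC-TP were measured by LC-MS-MS. Median biopsy weight for extracellular drugs was 0•020 g.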
# virus = details: added between 6 and 10 h after virus exposure; cited from earlier work
structure (smiles),measurement,setting,value
"C[C@H](Cn1cnc2c(N)ncnc21)OCP(=O)(O)O [TFV, tenofovir]","rectal tissue concentration, macaques compared with humans",[1]; 24h after dosing,similar
"COc1cc2c(cc1Cc1cccc(Cl)c1F)c(=O)c(C(=O)O)cn2[C@H](CO)C(C)C [EVG, elvitegravir]",plasma AUC0-24h of EVG without a booster,"[2]; 50 mg/kg EVG oral, no COBI",4000 ngxh/ml
same,plasma Cmax of EVG without a booster,"[2]; 50 mg/kg EVG oral, no COBI",280 ng/mL
same,time in secretions above the protein-adjusted 95% inhibition concentration,"[2]; single oral dose, rectal and vaginal secretions",> 48 h
same,EVG concentration in rectal secretions relative to plasma,[2]; single oral dose,694 fold
same,EVG concentration in vaginal secretions relative to plasma,[2]; single oral dose,114 fold
same,increase of plasma Cmax and AUC0-24h by co-administration of COBI,[3],about 4 fold
same,"rectal tissue concentration, macaques compared with humans",[1]; 24h after dosing,similar
Nc1nc(=O)n([C@@H]2CS[C@H](COP(=O)(O)OP(=O)(O)OP(=O)(O)O)O2)cc1F [FTC-TP],peak intracellular concentration in PBMCs,[4],"4215 [3630–7,150] fmols/10^6 cells"
same,time of peak in PBMCs,[4],4 h
same,peak intracellular concentration in PBMCs,[5],1737 [1153–3523] fmols/10^6 cells
same,time of peak in PBMCs,[5],24 h
same,residual level in PBMCs at the time of virus challenges,[6]; PEP arms,did not detect any residual FTC-TP
same,detection in rectal tissue,[7]; 24h after dosing,mostly undetectable
same,detection in rectal tissue,"[1]; macaques, 24h after dosing",mostly undetectable
"Nc1nc(=O)n([C@@H]2CS[C@H](CO)O2)cc1F [FTC, emtricitabine]","rectal tissue concentration, macaques compared with humans",[1]; 24h after dosing,similar
"Cc1nnc(C(=O)NC(C)(C)c2nc(C(=O)NCc3ccc(F)cc3)c(O)c(=O)n2C)o1 [RAL, raltegravir]",post-infection inhibition in culture,virus,high post-infection inhibition
C[C@@H](Cn1cnc2c(N)ncnc21)OCP(=O)(O)OP(=O)(O)OP(=O)(O)O [TFV-DP],peak intracellular concentration in PBMCs,[4],299 [121–523] fmols/10^6 cells
same,time of peak in PBMCs,[4],4 h
same,peak intracellular concentration in PBMCs,[5],746 [509–1828] fmols/10^6 cells
same,time of peak in PBMCs,[5],24 h
same,median residual level in PBMCs at time of SHIV challenge,[6]; +2h arm,< LLOQ; also recorded: below the limit of detection
same,median residual level in PBMCs at time of SHIV challenge,[6]; +6h arm,< LLOQ; also recorded: below the limit of detection
same,median intracellular level in rectal tissue,[7]; 24h after single Genvoya tablet,"17,100 fmols/mg of tissue"
same,median intracellular level in rectal tissue,"[1]; macaques, 24h after single oral dose","10,600 fmols/mg"
